Measured values published in ChEMBL document CHEMBL4622986, “Synthesis and Anti-HCV Activity of Sugar-Modified Guanosine Analogues: Discovery of AL-611 as an HCV NS5B Polymerase Inhibitor for the Treatment of Chronic Hepatitis C” (J Med Chem, 2020).
pEC50: −log10 of the molar value.

Key:
[1] = Cytotoxicity against human A549 cells incubated for 8 days by cellTiter-Glo assay; assay type: cell-based
Outline: (§1)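 Cells (1×10^5/well) on collagen I-coated wells, first kept 8 days in recommended medium without drug, then exposed to compound for 8 days with refeeding every other day. Viability read by CellTiter-Glo luminescence; CC50 derived by curve fitting.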

[2] = Prodrug activation in human hepatocytes assessed as [[(2S,3S,4R,5R)-5-(2-amino-6-oxo-1H-purin-9-yl)-2,4-difluoro-3-hydroxy-4-methyl-tetrahydrofuran-2-yl]methoxy-hydroxy-phosphoryl]phosphono hydrogen phosphate metabolite formation after 24 to 48 hrs by LC-MS/MS analysis; assay type: ADME, cell-based, Hepatocyte
[3] = Prodrug activation in Beagle dog assessed as [[(2S,3S,4R,5R)-5-(2-amino-6-oxo-1H-purin-9-yl)-2,4-difluoro-3-hydroxy-4-methyl-tetrahydrofuran-2-yl]methoxy-hydroxy-phosphoryl]phosphono hydrogen phosphate metabolite formation in liver at 9.69 mg/kg, po measured at 4 hrs post dose by LC-MS/MS analysis; assay type: ADME, organism-based, Canis lupus familiaris; conditions: in vivo
Outline: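 Male non-naïve beagle dogs (n=2 per time point), fasted overnight, single oral dose of 9.69 mg/kg (5 mg/kg parent nucleoside equivalent) as a solution in 40% PEG400 in water. Animals anesthetized with pentobarbital before liver collection. Liver NTP measured by negative-ion LC-MS/MS against standards spiked into blank liver homogenate.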

[4] = Cytotoxicity against human HuH7 cells infected with HCV con1 subgenomic replicon assessed as reduction in cell viability measured after 3 days by CellTiter-blue cell viability assay; assay type: cell-based, Huh-7
Outline: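 Run in the replicon-bearing Huh-7 cells under the same settings as the antiviral read (DMEM, 2% FBS, 0.5% DMSO, no G418, 37 °C). After 3 days of treatment, viability was read with CellTiter-Blue and CC50 was derived by curve fitting.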

[5] = Prodrug activation in human hepatocytes assessed as [[(2S,3S,4R,5R)-5-(2-amino-6-oxo-1H-purin-9-yl)-2,4-difluoro-3-hydroxy-4-methyl-tetrahydrofuran-2-yl]methoxy-hydroxy-phosphoryl]phosphono hydrogen phosphate metabolite formation per million cells at 50 uM incubated for 24 hrs by LC-MS/MS analysis; assay type: ADME, cell-based, Hepatocyte
Outline: (§2)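 Primary human hepatocytes (1.5-2 million cells/well) acclimated overnight at 37 °C, 5% CO2, then incubated 24 h with 50 μM extracellular compound. Cells washed with cold 0.9% NaCl and lysed in 70/30 methanol/water. Extract dried and reconstituted, then analysed by LC-MS/MS with an internal standard; reported as pmol per million cells.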

[6] = Cytotoxicity against human HepG2 cells incubated for 8 days by cellTiter-Glo assay; assay type: cell-based; outline: as §1
[7] = Cytotoxicity against human MT4 cells incubated for 8 days by cellTiter-Glo assay; assay type: cell-based; outline: as §1
[8] = Prodrug activation in human hepatocytes assessed as time at which [[(2S,3S,4R,5R)-5-(2-amino-6-oxo-1H-purin-9-yl)-2,4-difluoro-3-hydroxy-4-methyl-tetrahydrofuran-2-yl]methoxy-hydroxy-phosphoryl]phosphono hydrogen phosphate metabolite formation reached steady state at 10 uM incubated for 2 to 72 hrs by LC-MS/MS analysis; assay type: ADME, cell-based, Hepatocyte
Outline: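 Primary human hepatocytes acclimated overnight at 37 °C, 5% CO2, then continuously incubated with 10 μM compound and sampled over 2-72 h. Cells washed with cold saline and lysed in 70/30 methanol/water. Intracellular NTP quantified by negative-ion LC-MS/MS against standards spiked into untreated hepatocyte lysate.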

[9] = Cytotoxicity against human HeLa cells incubated for 8 days by cellTiter-Glo assay; assay type: cell-based; outline: as §1
[10] = Prodrug activation in human hepatocytes assessed as [[(2S,3S,4R,5R)-5-(2-amino-6-oxo-1H-purin-9-yl)-2,4-difluoro-3-hydroxy-4-methyl-tetrahydrofuran-2-yl]methoxy-hydroxy-phosphoryl]phosphono hydrogen phosphate metabolite formation at 0.5 to 50 uM incubated for 24 hrs by LC-MS/MS analysis; assay type: ADME, cell-based, Hepatocyte
Outline: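 Primary human hepatocytes from three donors, acclimated overnight at 37 °C, 5% CO2, incubated 24 h across a range of extracellular compound concentrations. Cells washed with cold saline and lysed in 70/30 methanol/water. Intracellular NTP measured by negative-ion LC-MS/MS against standards spiked into untreated hepatocyte lysate; mean ± standard deviation reported.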

[11] = Prodrug activation in human hepatocytes assessed as nucleoside monophosphate metabolite formation per million cells incubated for 24 hrs; assay type: ADME, cell-based, Hepatocyte; outline: as §2
Hepatitis C virus = assay: Antiviral activity against HCV con1 subgenomic replicon infected in human HuH7 cells assessed as reduction in viral RNA level by qRT-PCR analysis; assay type: functional, organism-based, Hepacivirus hominis; conditions: isolate Con1, Huh-7
Outline: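 Huh-7 cells carrying a subgenomic Con1 HCV replicon (neomycin phosphotransferase, kept under 0.25 mg/ml G418) were exposed to serially diluted compound in DMEM with 2% FBS and 0.5% DMSO, without G418, at 37 °C. Total RNA was extracted and HCV RNA copies were measured by multiplex QRT-PCR (Taqman). EC50 was obtained by 4-parameter curve fit.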

[12] = Cytotoxicity against human HuH7 cells incubated for 8 days by cellTiter-Glo assay; assay type: cell-based, Huh-7; outline: as §1
[13] = Selectivity index, ratio of CC50 for human HuH7 cells infected with HCV con1 subgenomic replicon to EC50 for HCV con1 subgenomic replicon; assay type: toxicity; conditions: read-out: Ratio CC50/EC50
Outline: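 Ratio of CC50 (CellTiter-Blue viability after 3 days) to EC50 (HCV RNA by QRT-PCR). Both were measured in Huh-7 Con1 subgenomic replicon cells in DMEM with 2% FBS and 0.5% DMSO at 37 °C.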

[14] = Cytotoxicity against human U937 cells incubated for 8 days by cellTiter-Glo assay; assay type: cell-based, U-937; outline: as §1
[15] = Prodrug activation in human hepatocytes assessed as half life of [[(2S,3S,4R,5R)-5-(2-amino-6-oxo-1H-purin-9-yl)-2,4-difluoro-3-hydroxy-4-methyl-tetrahydrofuran-2-yl]methoxy-hydroxy-phosphoryl]phosphono hydrogen phosphate metabolite at 50 uM incubated for 24 hrs followed by medium replacement measured after 6 hrs by LC-MS/MS analysis; assay type: ADME, cell-based, Hepatocyte
Outline: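 Primary human hepatocytes acclimated overnight at 37 °C, 5% CO2, then given 50 μM compound for 24 h. Medium replaced with blank medium and cells sampled at 0, 3, 6, 10, 24 and 48 h. Cells washed with cold saline and lysed in 70/30 methanol/water; NTP measured by LC-MS/MS. Half-life obtained by first-order fit of the terminal phase (n = 3).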

Q: Which CC50 at 192 h [1] does the source give for `CCOc1nc(N)nc2c1ncn2[C@@H]1O[C@](F)(COP(=O)(N[C@@H](C)C(=O)OC(C)C)Oc2ccccc2)[C@@H](O)[C@@]1(C)F` (stereo partly specified) here?
A: Its CC50 at 192 h is over 100 µM.

Q: And the Drug metabolism [2]?
A: Its Drug metabolism is “Metabolite_Notdetected”.

Q: And the Drug metabolism [3]?
A: The Drug metabolism was 11.2 µM.

Q: And the CC50 at 72 h [4]?
A: Its CC50 at 72 h is over 100 µM.

Q: What about the Drug metabolism [5] of the same compound?
A: The Drug metabolism was 271 pmol.

Q: And the CC50 at 192 h [6]?
A: The CC50 at 192 h was over 100 µM.

Q: And the CC50 at 192 h [7]?
A: Its CC50 at 192 h is 92 µM.

Q: And the Time [8]?
A: The Time was 2 to 16 h.

Q: And the CC50 at 192 h [9]?
A: Its CC50 at 192 h is over 100 µM.

Q: What about the Drug metabolism [10] of the same compound?
A: The Drug metabolism was “Metabolite_Detected”.

Q: What about the Drug metabolism [11] of the same compound?
A: Its Drug metabolism is 89 pmol.

Q: And the pEC50 (Hepatitis C virus)?
A: The pEC50 was 7.85.

Q: And the CC50 at 192 h [12]?
A: The CC50 at 192 h was over 100 µM.

Q: And the selectivity ratio [13]?
A: The selectivity ratio was over 7000.

Q: And the CC50 at 192 h [14]?
A: Its CC50 at 192 h is 10 µM.

Q: What about the t1/2 [15] of the same compound?
A: The t1/2 was 11.2 h.
